Measurements: ChEMBL document CHEMBL1240405, “Activity of a new cephalosporin, CXA-101 (FR264205), against beta-lactam-resistant Pseudomonas aeruginosa mutants selected in vitro and after antipseudomonal treatment of intensive care unit patients” (2010)
Converted amounts (≈) assume the structure as drawn.

Tests used:
Format in all cases: functional
Pseudomonas aeruginosa [1] = experiment: Antimicrobial activity against beta-lactam resistant Pseudomonas aeruginosa PAO1 by broth microdilution method
Outline: (§1)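 Broth microdilution MICs per CLSI M100-S18, over 0.12 to 256 μg/ml. Strains are PAO1 and its mutants. oprD mutants were selected overnight on Mueller-Hinton agar with 4 μg/ml imipenem, passaged antibiotic-free, then confirmed by oprD amplification and sequencing. PAO1 and ATCC 27853 were run alongside as quality controls.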

Pseudomonas aeruginosa [2] = experiment: Antimicrobial activity against beta-lactam resistant Pseudomonas aeruginosa PAO1 deficient in ampD and ampDh3 gene selected in vitro after antipseudomonal treatment of intensive care unit patient by broth microdilution method; outline: as §1
Pseudomonas aeruginosa [3] = experiment: Antimicrobial activity against beta-lactam resistant Pseudomonas aeruginosa PAO1 deficient in ampD, […] gene selected in vitro after antipseudomonal treatment of intensive care unit patient by broth microdilution method; outline: as §1
Pseudomonas aeruginosa [4] = experiment: Antimicrobial activity against beta-lactam resistant Pseudomonas aeruginosa PAO1 deficient in ampD and dacB gene selected in vitro after antipseudomonal treatment of intensive care unit patient by broth microdilution method; outline: as §1
Pseudomonas aeruginosa [5] = experiment: Antimicrobial activity against beta-lactam resistant Pseudomonas aeruginosa PAOD2 harboring oprD spontaneous mutant selected in vitro after antipseudomonal treatment of intensive care unit patient by broth microdilution method; outline: as §1
Pseudomonas aeruginosa [6] = experiment: Antimicrobial activity against beta-lactam resistant Pseudomonas aeruginosa PAOD3 harboring oprD spontaneous mutant selected in vitro after antipseudomonal treatment of intensive care unit patient by broth microdilution method; outline: as §1
Pseudomonas aeruginosa [7] = experiment: Antimicrobial activity against beta-lactam resistant Pseudomonas aeruginosa PAOD1 harboring oprD spontaneous mutant and deficient in ampD gene selected in vitro after antipseudomonal treatment of intensive care unit patient by broth microdilution method; outline: as §1
Pseudomonas aeruginosa [8] = experiment: Antimicrobial activity against beta-lactam resistant beta-lactam resistant Pseudomonas aeruginosa PAOD3 harboring oprD spontaneous mutant and deficient in ampD gene selected in vitro after antipseudomonal treatment of intensive care unit patient by broth microdilution method; outline: as §1
Pseudomonas aeruginosa [9] = experiment: Antimicrobial activity against beta-lactam resistant Pseudomonas aeruginosa PAOD1 harboring oprD spontaneous mutant and deficient in dacB gene selected in vitro after antipseudomonal treatment of intensive care unit patient by broth microdilution method; outline: as §1
Pseudomonas aeruginosa [10] = experiment: Antimicrobial activity against beta-lactam resistant Pseudomonas aeruginosa PAOD2 harboring oprD spontaneous mutant and deficient in dacB gene selected in vitro after antipseudomonal treatment of intensive care unit patient by broth microdilution method; outline: as §1
Pseudomonas aeruginosa [11] = experiment: Antimicrobial activity against beta-lactam resistant Pseudomonas aeruginosa PAOD3 harboring oprD spontaneous mutant and deficient in dacB gene selected in vitro after antipseudomonal treatment of intensive care unit patient by broth microdilution method; outline: as §1
Pseudomonas aeruginosa [12] = experiment: Antimicrobial activity against beta-lactam resistant Pseudomonas aeruginosa PA01 deficient in dacB gene by broth microdilution method; outline: as §1
Pseudomonas aeruginosa [13] = experiment: Induction of ampC expression in beta-lactam resistant Pseudomonas aeruginosa PAO1 at 50 ug/mL
Outline: (§2)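 ampC expression measured by real-time RT-PCR in PAO1 and its mutants, under basal conditions and after induction with 50 μg/ml cefoxitin.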

Pseudomonas aeruginosa [14] = experiment: Induction of ampC expression in beta-lactam resistant Pseudomonas aeruginosa PAO1 deficient in ampD gene selected in vitro after antipseudomonal treatment of intensive care unit patient at 50 ug/mL; outline: as §2
Pseudomonas aeruginosa [15] = experiment: Induction of ampC expression in beta-lactam resistant Pseudomonas aeruginosa PAO1 deficient in ampD and ampDh3 gene selected in vitro after antipseudomonal treatment of intensive care unit patient at 50 ug/mL; outline: as §2
Pseudomonas aeruginosa [16] = experiment: Induction of ampC expression in beta-lactam resistant Pseudomonas aeruginosa PAO1 deficient in ampD, […] gene selected in vitro after antipseudomonal treatment of intensive care unit patient at 50 ug/mL; outline: as §2
Pseudomonas aeruginosa [17] = experiment: Induction of ampC expression in beta-lactam resistant Pseudomonas aeruginosa PA01 deficient in dacB gene at 50 ug/mL; outline: as §2
Pseudomonas aeruginosa [18] = experiment: Induction of ampC expression in beta-lactam resistant Pseudomonas aeruginosa PAO1 deficient in ampD and dacB gene selected in vitro after antipseudomonal treatment of intensive care unit patient at 50 ug/ml; outline: as §2
Pseudomonas aeruginosa [19] = experiment: Antimicrobial activity against beta-lactam resistant Pseudomonas aeruginosa PAO1 deficient in ampD gene selected in vitro after antipseudomonal treatment of intensive care unit patient by broth microdilution method; outline: as §1
Pseudomonas aeruginosa [20] = experiment: Antimicrobial activity against beta-lactam resistant Pseudomonas aeruginosa PAOD1 harboring oprD spontaneous mutant selected in vitro after antipseudomonal treatment of intensive care unit patient by broth microdilution method; outline: as §1
Pseudomonas aeruginosa [21] = experiment: Antimicrobial activity against beta-lactam resistant Pseudomonas aeruginosa PAOD2 harboring oprD spontaneous mutant and deficient in ampD gene by selected in vitro after antipseudomonal treatment of intensive care unit patient by broth microdilution method; outline: as §1
Pseudomonas aeruginosa [22] = experiment: Antimicrobial activity against Pseudomonas aeruginosa clinical isolate assessed as resistant isolates selected in vitro after antipseudomonal treatment of intensive care unit patient by CLSI method

SMILES | MIC (Pseudomonas aeruginosa [1]) | MIC (Pseudomonas aeruginosa [2]) | MIC (Pseudomonas aeruginosa [3]) | MIC (Pseudomonas aeruginosa [4]) | MIC (Pseudomonas aeruginosa [5]) | MIC (Pseudomonas aeruginosa [6]) | MIC (Pseudomonas aeruginosa [7]) | MIC (Pseudomonas aeruginosa [8]) | MIC (Pseudomonas aeruginosa [9]) | MIC (Pseudomonas aeruginosa [10]) | MIC (Pseudomonas aeruginosa [11]) | MIC (Pseudomonas aeruginosa [12]) | other results
CO/N=C(\C(=O)N[C@@H]1C(=O)N2C(C(=O)[O-])=C(C[N+]3(C)CCCC3)CS[C@H]12)c1csc(N)n1 | 2 µg/mL (≈ 4.16 µM) | 8 µg/mL (≈ 16.6 µM) | 8 µg/mL (≈ 16.6 µM) | 32 µg/mL (≈ 66.6 µM) | 2 µg/mL (≈ 4.16 µM) | 2 µg/mL (≈ 4.16 µM) | 4 µg/mL (≈ 8.32 µM) | 8 µg/mL (≈ 16.6 µM) | 32 µg/mL (≈ 66.6 µM) | 32 µg/mL (≈ 66.6 µM) | 32 µg/mL (≈ 66.6 µM) | 16 µg/mL (≈ 33.3 µM) | 
C[C@H]1[C@H](NC(=O)/C(=N\OC(C)(C)C(=O)O)c2csc(N)n2)C(=O)N1S(=O)(=O)O [AZTREONAM] | 4 µg/mL (≈ 9.19 µM) | 32 µg/mL (≈ 73.5 µM) | 32 µg/mL (≈ 73.5 µM) | 128 µg/mL (≈ 294 µM) | 4 µg/mL (≈ 9.19 µM) | 4 µg/mL (≈ 9.19 µM) | 8 µg/mL (≈ 18.4 µM) | 8 µg/mL (≈ 18.4 µM) | 32 µg/mL (≈ 73.5 µM) | 32 µg/mL (≈ 73.5 µM) | 32 µg/mL (≈ 73.5 µM) | 32 µg/mL (≈ 73.5 µM) | 
CO[C@@]1(NC(=O)Cc2cccs2)C(=O)N2C(C(=O)O)=C(COC(N)=O)CS[C@@H]21 [CEFOXITIN] |  |  |  |  |  |  |  |  |  |  |  |  | fold change (FC) (Pseudomonas aeruginosa [13]): 50; fold change (FC) (Pseudomonas aeruginosa [14]): 134; fold change (FC) (Pseudomonas aeruginosa [15]): 1014; fold change (FC) (Pseudomonas aeruginosa [16]): 1105; fold change (FC) (Pseudomonas aeruginosa [17]): 232; fold change (FC) (Pseudomonas aeruginosa [18]): 1950
CC(C)(O/N=C(\C(=O)N[C@@H]1C(=O)N2C(C(=O)[O-])=C(C[n+]3ccccc3)CS[C@H]12)c1csc(N)n1)C(=O)O [CEFTAZIDIME] | 2 µg/mL (≈ 3.66 µM) | 32 µg/mL (≈ 58.5 µM) | 32 µg/mL (≈ 58.5 µM) | 128 µg/mL (≈ 234 µM) | 2 µg/mL (≈ 3.66 µM) | 2 µg/mL (≈ 3.66 µM) | 16 µg/mL (≈ 29.3 µM) | 16 µg/mL (≈ 29.3 µM) | 32 µg/mL (≈ 58.5 µM) | 32 µg/mL (≈ 58.5 µM) | 32 µg/mL (≈ 58.5 µM) | 32 µg/mL (≈ 58.5 µM) | MIC (Pseudomonas aeruginosa [19]): 8 µg/mL (≈ 14.6 µM); MIC (Pseudomonas aeruginosa [20]): 2 µg/mL (≈ 3.66 µM); MIC (Pseudomonas aeruginosa [21]): 16 µg/mL (≈ 29.3 µM); Activity (Pseudomonas aeruginosa [22]): 81%
